From ChEMBL document CHEMBL3808334, “Synthesis and in vitro evaluation of novel triazine analogues as anticancer agents and their interaction studies with bovine serum albumin” (Eur J Med Chem, 2016)

Columns and labels:
Assay type in all cases: functional
[1] = Growth inhibition of human DU145 cells assessed as cell growth at 10^-5 M incubated for 48 hrs by sulforhodamine B assay; conditions: DU-145, 48 h, read-out: Activity
Outline: (§1)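 Cells seeded at 5,000–40,000/well according to doubling time and preincubated 24 h at 37 °C, 5% CO2. Time-zero plates were TCA-fixed. DMSO concentrate was diluted in medium with 50 µg/ml gentamicin to give five concentrations (10-fold or ½ log steps), then exposed 48 h. Cells were TCA-fixed, stained with 0.4% SRB and read at 515 nm. Percent growth was taken against time-zero and control; GI50, TGI and LC50 derived.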

[2] = system: A549; test: Growth inhibition of human A549/ATCC cells assessed as cell growth at 10^-6 M incubated for 48 hrs by sulforhodamine B assay; conditions: A549, 48 h, read-out: Activity
Outline: (§2)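 Five-dose assay: five concentrations from 10-fold or ½-log serial dilutions. Cells are plated at 5,000–40,000 per well according to doubling time, grown 24 h, then exposed 48 h at 37 °C, 5% CO₂. Fixed with cold 50% TCA (final addition) for 60 min at 4 °C and stained with 0.4% SRB in 1% acetic acid. Bound dye is solubilized in 10 mM Tris base and read at 515 nm. GI₅₀ is where [(Ti−Tz)/(C−Tz)]×100 = 50, with a time-zero plate as Tz.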

[3] = Growth inhibition of human SNB19 cells assessed as cell growth at 10^-6 M incubated for 48 hrs by sulforhodamine B assay; conditions: SNB-19, 48 h, read-out: Activity
[4] = Growth inhibition of human RPMI8226 cells assessed as cell growth at 10 uM incubated for 48 hrs by sulforhodamine B assay; conditions: RPMI-8226, 48 h, read-out: Activity
[5] = Growth inhibition of human DU145 cells assessed as cell growth at 10^-7 M incubated for 48 hrs by sulforhodamine B assay; conditions: DU-145, 48 h, read-out: Activity; outline: as §1
[6] = Growth inhibition of human CNS cancer cells incubated for 48 hrs by sulforhodamine B assay; conditions: Cancer cell lines; for CC50: read-out: LC50 (the source's name); outline: as §2
[7] = Growth inhibition of human COLO205 cells assessed as cell growth at 10^-8 M incubated for 48 hrs by sulforhodamine B assay; conditions: COLO 205, 48 h, read-out: Activity; outline: as §1
[8] = Growth inhibition of human RXF393 cells assessed as cell growth at 10^-8 M incubated for 48 hrs by sulforhodamine B assay; conditions: RXF 393, 48 h, read-out: Activity
[9] = system: MDA-MB-231; test: Growth inhibition of human MDA-MB-231 cells assessed as cell growth at 10^-8 M incubated for 48 hrs by sulforhodamine B assay; conditions: MDA-MB-231, 48 h, read-out: Activity
[10] = Growth inhibition of human PC3 cells incubated for 48 hrs by sulforhodamine B assay; conditions: PC-3, 48 h
Outline: (§3)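 Cells were plated at 5,000–40,000 per well according to doubling time and preincubated 24 h at 37 °C in 5% CO2; time-zero plates were then TCA-fixed. Five concentrations (10-fold or ½-log dilutions, DMSO stock) were incubated 48 h. Cells were TCA-fixed, stained with 0.4% SRB and read at 515 nm. GI50 was taken where [(Ti−Tz)/(C−Tz)]×100 = 50.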

[11] = system: Malme-3M; test: Growth inhibition of human MALME-3M cells assessed as cell growth at 10^-5 M incubated for 48 hrs by sulforhodamine B assay; conditions: read-out: Activity
[12] = Growth inhibition of human non-small cell lung cancer cells incubated for 48 hrs by sulforhodamine B assay; conditions: Cancer cell lines; for CC50: read-out: LC50 (the source's name)
[13] = Growth inhibition of human HCC2998 cells assessed as cell growth at 10^-8 M incubated for 48 hrs by sulforhodamine B assay; conditions: HCC 2998, 48 h, read-out: Activity; outline: as §1
[14] = Growth inhibition of human renal cancer cells incubated for 48 hrs by sulforhodamine B assay; conditions: Cancer cell lines; for CC50: read-out: LC50 (the source's name)
[15] = system: K562; test: Growth inhibition of human K562 cells assessed as cell growth at 10^-6 M incubated for 48 hrs by sulforhodamine B assay; conditions: K562, 48 h, read-out: Activity
[16] = Growth inhibition of human leukemia cells incubated for 48 hrs by sulforhodamine B assay; conditions: Leukemia cell; for CC50: read-out: LC50 (the source's name)
[17] = Growth inhibition of human SNB19 cells incubated for 48 hrs by sulforhodamine B assay; conditions: SNB-19, 48 h; outline: as §3
[18] = Growth inhibition of human melanoma cells incubated for 48 hrs by sulforhodamine B assay; conditions: Melanoma cell; for CC50: read-out: LC50 (the source's name)
[19] = system: NCI/ADR-RES; test: Growth inhibition of human NCI/ADR-RES cells assessed as cell growth at 10^-6 M incubated for 48 hrs by sulforhodamine B assay; conditions: read-out: Activity
[20] = Growth inhibition of human SNB75 cells assessed as cell growth at 10^-6 M incubated for 48 hrs by sulforhodamine B assay; conditions: SNB-75, 48 h, read-out: Activity
[21] = system: A498; test: Growth inhibition of human A498 cells assessed as cell growth at 10^-6 M incubated for 48 hrs by sulforhodamine B assay; conditions: A498, 48 h, read-out: Activity; outline: as §2
[22] = Growth inhibition of human DU145 cells incubated for 48 hrs by sulforhodamine B assay; conditions: DU-145, 48 h; for CC50: read-out: pLC50 (the source's name) (converted); outline: as §1
[23] = system: KM12; test: Growth inhibition of human KM12 cells assessed as cell growth at 10^-6 M incubated for 48 hrs by sulforhodamine B assay; conditions: KM12, 48 h, read-out: Activity
[24] = system: EKVX; test: Growth inhibition of human EKVX cells assessed as cell growth at 10^-7 M incubated for 48 hrs by sulforhodamine B assay; conditions: read-out: Activity; outline: as §1
[25] = system: SN12C; test: Growth inhibition of human SN12C cells assessed as cell growth at 10 uM incubated for 48 hrs by sulforhodamine B assay; conditions: read-out: Activity
[26] = Growth inhibition of human SF268 cells assessed as cell growth at 10^-6 M incubated for 48 hrs by sulforhodamine B assay; conditions: SF-268, 48 h, read-out: Activity
[27] = read-out: LC50 (the source's name)
[28] = read-out: pLC50 (the source's name) (converted)

## c1ccc(-c2nc(Nc3ccc(-c4nc5ccccc5[nH]4)cc3)nc(N3CCOCC3)n2)cc1
[1]
  growth at 10 µM: -96%
[2]
  growth at 1 µM: 96%
[3]
  growth at 1 µM: 92%
[4]
  growth at 10 µM: -22.6%
[5]
  growth at 0.1 µM: 95%
[6]
  GI50: 1.41 µM
  TGI: 3.04 µM
  CC50: 5.98 µM
[7]
  growth at 0.01 µM: 100%
[8]
  growth at 0.01 µM: 97%
[9]
  growth at 0.01 µM: 97%
[10]; read-out: GI50
  GI50: 1.8 µM
[10]; [27]
  CC50: 7.37 µM
[10]; read-out: TGI
  TGI: 3.64 µM
[10]; read-out: pGI50 (converted)
  GI50: 1.82 µM
[10]; [28]
  CC50: 7.41 µM
[10]; read-out: pTGI (converted)
  TGI: 3.63 µM
[11]
  growth at 10 µM: -73%
[12]
  GI50: 1.74 µM
  TGI: 3.67 µM
  CC50: 14.2 µM
[13]
  growth at 0.01 µM: 100%
[14]
  GI50: 1.2 µM
  TGI: 2.72 µM
  CC50: 6.27 µM
[15]
  growth at 1 µM: -2%
[16]
  GI50: 0.57 µM
  TGI: 2.17 µM
  CC50: 16.3 µM
[17]; read-out: GI50
  GI50: 1.96 µM
[17]; read-out: TGI
  TGI: 4.32 µM
[17]; read-out: pGI50 (converted)
  GI50: 1.95 µM
[17]; read-out: pTGI (converted)
  TGI: 4.37 µM
[18]
  GI50: 1.56 µM
  TGI: 3.18 µM
  CC50: 6.52 µM
[19]
  growth at 1 µM: 81%
[20]
  growth at 1 µM: 88%
[21]
  growth at 1 µM: 55%
[22]
  LC50 (50% net cell kill): 5.12 µM
  CC50: 5.13 µM
[22]; read-out: GI50
  GI50: 1.21 µM
[22]; read-out: TGI
  TGI: 2.49 µM
[22]; read-out: pGI50 (converted)
  GI50: 1.2 µM
[22]; read-out: pTGI (converted)
  TGI: 2.51 µM
[23]
  growth at 1 µM: 85%
[24]
  growth at 0.1 µM: 88%
[25]
  growth at 10 µM: -62.8%
[26]
  growth at 1 µM: 86%

## Fc1ccc(-c2nc(Nc3ccc(-c4nc5ccccc5[nH]4)cc3)nc(N3CCOCC3)n2)cc1
[1]
  growth at 10 µM: 25%
[2]
  growth at 1 µM: 99%
[3]
  growth at 1 µM: 92%
[4]
  growth at 10 µM: -13.8%
[5]
  growth at 0.1 µM: 100%
[6]
  GI50: 2.23 µM
  TGI: 11.8 µM
  CC50: 8.47 µM
[7]
  growth at 0.01 µM: 100%
[8]
  growth at 0.01 µM: 102%
[9]
  growth at 0.01 µM: 92%
[10]; read-out: GI50
  GI50: 2.39 µM
[10]; [27]
  CC50: > 100 µM
[10]; read-out: TGI
  TGI: 6.66 µM
[10]; read-out: pGI50 (converted)
  GI50: 2.4 µM
[10]; [28]
  CC50: > 100 µM
[10]; read-out: pTGI (converted)
  TGI: 6.61 µM
[11]
  growth at 10 µM: -71%
[12]
  GI50: 2.68 µM
  TGI: 6.65 µM
  CC50: 7.76 µM
[13]
  growth at 0.01 µM: 99%
[14]
  GI50: 2.03 µM
  TGI: 7.36 µM
  CC50: 7.83 µM
[15]
  growth at 1 µM: 101%
[16]
  GI50: 2.02 µM
  TGI: 6.11 µM
  CC50: > 100 µM
[17]; read-out: GI50
  GI50: 3.49 µM
[17]; [27]
  CC50: > 100 µM
[17]; read-out: TGI
  TGI: > 100 µM
[17]; read-out: pGI50 (converted)
  GI50: 3.47 µM
[17]; [28]
  CC50: > 100 µM
[17]; read-out: pTGI (converted)
  TGI: > 100 µM
[18]
  GI50: 1.91 µM
  TGI: 4.04 µM
  CC50: 7.43 µM
[19]
  growth at 1 µM: 90%
[20]
  growth at 1 µM: 67%
[21]
  growth at 1 µM: 74%
[22]
  LC50 (50% net cell kill): > 100 µM
  CC50: > 100 µM
[22]; read-out: GI50
  GI50: 4.53 µM
[22]; read-out: TGI
  TGI: > 100 µM
[22]; read-out: pGI50 (converted)
  GI50: 4.57 µM
[22]; read-out: pTGI (converted)
  TGI: > 100 µM
[23]
  growth at 1 µM: 86%
[24]
  growth at 0.1 µM: 91%
[25]
  growth at 10 µM: 40.8%
[26]
  growth at 1 µM: 89%
